# Results: PMC8277203 (The Journal of Clinical Endocrinology and Metabolism, 2021)
# Experiments:
# Assay type in all cases: in vivo, human
# [1] = tested on: patients with postbariatric hypoglycemia (PBH); experiment: Mixed-meal tolerance testing; conditions: for GLP-1, AUC(0–180), mean value (SD) / Glucagon, AUC(0–180), mean value (SD) / Glucose, AUC(0–180), mean value (SD) / GLP-1, fasting, mean value (SD) / GLP-1, peak, mean value (SD) / Glucagon, fasting, mean value (SD) / Glucagon, peak, mean value (SD) / Glucose, AUC(peak:nadir), mean value (SD) / Glucose, fasting, mean value (SD) / Glucose, peak, mean value (SD) / Insulin, fasting, mean value (SD) / Glucose, nadir (primary endpoint), mean value (SD) / Insulin, peak (secondary endpoint), mean value (SD): 14 days, N = 17; for GLP-1, AUC(0–180), mean value (SD) / Glucagon, AUC(0–180), mean value (SD) / Glucose, AUC(0–180), mean value (SD): 0 to 180 minutes; for Glucose, nadir (primary endpoint), mean value (SD): postprandial plasma, within 3 hours of MMTT; for Insulin, peak (secondary endpoint), mean value (SD): postprandial; for Participants requiring rescue during MMTT: vs 47% with placebo
# Method in brief: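 Crossover design: 18 female patients got SC placebo for 14 days, then the test compound at 30 mg every 12 h and 60 mg each morning for 14 days each, in random order. After an overnight fast, each period ended with a 180-min MMTT: 64 g carbohydrate drink over 10 min. Plasma glucose, insulin, C-peptide, GLP-1 and glucagon were sampled every 15 min. Rescue was IV dextrose (point-of-care glucose ≤50 mg/dL with neuroglycopenic symptoms, or ≤40 mg/dL).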
# [2] = tested on: patients with postbariatric hypoglycemia (PBH); experiment: Outpatient hypoglycemia captured by SMBG/eDiary; conditions: for Rate of Level 2 hypoglycemia, mean value (SD): SMBG <54 mg/dL; for Rate of Level 2 hypoglycemia, mean value (SD) / Rate of Level 1 hypoglycemia, mean value (SD): episodes normalized to 14 days, N = 17; for Rate of Level 1 hypoglycemia, mean value (SD): SMBG <70 mg/dL
# Method in brief: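 Outpatients logged each hypoglycaemic episode in an eDiary, using a glucometer (SMBG) over each 14-day period. Entries were symptoms, lowest SMBG, treatment, need for assistance, and postprandial or not. Levels were defined as Level 1 SMBG <70 mg/dL, Level 2 <54 mg/dL, and Level 3 needing another person's assistance. Rate was distinct episodes divided by days, normalised to 14 days. Placebo-adjusted LS means came from a mixed-effect model.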
# [3] = tested on: patients with postbariatric hypoglycemia (PBH); experiment: Outpatient blinded continuous glucose monitoring; conditions: for No. events <54 mg/dL 8 AM-12 AM, mean value (SD) / No. events <54 mg/dL 12 AM-8 AM, mean value (SD): CGM, sustained at least 15 minutes, normalized to 14 days; for No. events <54 mg/dL 8 AM-12 AM, mean value (SD) / No. events <54 mg/dL 12 AM-8 AM, mean value (SD) / % Time <54 mg/dL 8 AM-12 AM, mean value (SD) / % Time >250 mg/dL 24 hours, mean value (SD): N = 17; for % Time <54 mg/dL 8 AM-12 AM, mean value (SD) / % Time >250 mg/dL 24 hours, mean value (SD): percentage of CGM values
# Method in brief: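 Blinded CGM was worn at home through three 14-day periods (placebo, then SC test compound 30 mg twice daily or 60 mg once daily), with two injections daily for blinding. Read-outs were % CGM values <54 mg/dL (8 am–12 am or 12 am–8 am) or >250 mg/dL, normalised to 14 days. LS means were placebo-adjusted by mixed-effect model (treatment, sequence, period fixed; subject within sequence random).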
# [4] = Plasma avexitide pharmacokinetics at end of each 14-day treatment period
# Method in brief: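 Plasma for drug concentration was drawn at the end of each 14-day SC regimen (30 mg every 12 h; 60 mg each morning) on days 29 and 43. Sampling times were −90, 0, 60, 180 and 330 min […], with the trough taken immediately before the −90 min dose. C0, Cmax and AUC0-t were summarised descriptively.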
# [5] = tested on: patients with postbariatric hypoglycemia (PBH); experiment: Safety: treatment-emergent adverse events, laboratory and physical findings
# [6] = avexitide 30 mg twice daily SC, MMTT
# [7] = avexitide 30 mg twice daily, MMTT
# [8] = avexitide 60 mg once daily SC, MMTT
# [9] = avexitide 60 mg once daily, MMTT
# [10] = plasma, end of each 14-day treatment period, SC
substance,measurement,setting,value
exendin (9-39) [Avexitide],Fewer participants requiring rescue during MMTT compared with placebo,[1]; avexitide 30 mg twice daily,50%
same,"GLP-1, AUC(0–180), mean value (SD)",[1]; [6],330.8 (140.5) h×mg/dL
same,"Glucagon, AUC(0–180), mean value (SD)",[1]; [6],466.7 (131.2) h × mg/dL
same,"Glucose, AUC(0–180), mean value (SD)",[1]; [6],320.0 (89.5) h × mg/dL
same,"GLP-1, fasting, mean value (SD)",[1]; [6],12.7 (3.4) pg/mL
same,"GLP-1, peak, mean value (SD)",[1]; [6],413.3 (193.6) pg/mL
same,"Glucagon, fasting, mean value (SD)",[1]; [6],156.3 (0) pg/mL
same,"Glucagon, peak, mean value (SD)",[1]; [6],196.7 (49.8) pg/mL
same,"Glucose, AUC(peak:nadir), mean value (SD)",[1]; [6],192.3 (91.9) h × mg/dL
same,"Glucose, fasting, mean value (SD)",[1]; [6],87.5 (6.0) mg/dL
same,"Glucose, peak, mean value (SD)",[1]; [6],218.2 (45.2) mg/dL
same,"Insulin, fasting, mean value (SD)",[1]; [6],4.5 (2.7) μIU/mL
same,"Glucose, nadir (primary endpoint), mean value (SD)",[1]; avexitide 30 mg twice daily SC,57.1 (16.5) mg/dL
same,"Insulin, peak (secondary endpoint), mean value (SD)",[1]; [6],349.5 (156.9) μIU/mL
same,AUC glucose concentrations higher than placebo,[1]; [7],12%
same,Increase of mean plasma glucose nadir compared with placebo,[1]; [7],21%
same,LS mean postprandial insulin peak lower than with placebo,[1]; [7],104.53 μIU/mL
same,Reduction of peak insulin compared with placebo,[1]; [7],23%
same,Participants requiring rescue during MMTT,[1]; avexitide 30 mg twice daily,24%
same,Fewer participants requiring rescue during MMTT compared with placebo,[1]; avexitide 60 mg once daily,75%
same,"GLP-1, AUC(0–180), mean value (SD)",[1]; [8],351.1 (127.5) h×mg/dL
same,"Glucagon, AUC(0–180), mean value (SD)",[1]; [8],484.1 (96.7) h × mg/dL
same,"Glucose, AUC(0–180), mean value (SD)",[1]; [8],338.1 (80.7) h × mg/dL
same,"GLP-1, fasting, mean value (SD)",[1]; [8],12.7 (4.6) pg/mL
same,"GLP-1, peak, mean value (SD)",[1]; [8],397.1 (150.2) pg/mL
same,"Glucagon, fasting, mean value (SD)",[1]; [8],156.8 (2.2) pg/mL
same,"Glucagon, peak, mean value (SD)",[1]; [8],182.9 (35.9) pg/mL
same,"Glucose, AUC(peak:nadir), mean value (SD)",[1]; [8],204.6 (86.3) h × mg/dL
same,"Glucose, fasting, mean value (SD)",[1]; [8],84.6 (4.2) mg/dL
same,"Glucose, peak, mean value (SD)",[1]; [8],224.5 (47.3) mg/dL
same,"Insulin, fasting, mean value (SD)",[1]; [8],4.1 (2.6) μIU/mL
same,"Glucose, nadir (primary endpoint), mean value (SD)",[1]; avexitide 60 mg once daily SC,59.2 (16.1) mg/dL
same,"Insulin, peak (secondary endpoint), mean value (SD)",[1]; [8],357.2 (190.9) μIU/mL
same,AUC glucose concentrations higher than placebo,[1]; [9],18%
same,Increase of mean plasma glucose nadir compared with placebo,[1]; [9],26%
same,LS mean postprandial insulin peak lower than with placebo,[1]; [9],96.29 μIU/mL
same,Reduction of peak insulin compared with placebo,[1]; [9],21%
same,Participants requiring rescue during MMTT,[1]; avexitide 60 mg once daily,12%
same,Postprandial concentrations of GLP-1 and glucagon relative to placebo,"[1]; both avexitide treatment regimens, MMTT",significantly higher
same,"Influence on fasting insulin, GLP-1, or glucagon","[1]; both dosing regimens, MMTT",no influence
same,Reduction of rate of SMBG <54 mg/dL (Level 2 hypoglycemia) compared with placebo,[2]; avexitide 30 mg twice daily,40%
same,Reduction of rate of SMBG <70 mg/dL (Level 1 hypoglycemia) compared with placebo,[2]; avexitide 30 mg twice daily,30%
same,Reduction of rate of severe hypoglycemia (Level 3) events,[2]; avexitide 30 mg twice daily,23%
same,"Rate of Level 2 hypoglycemia, mean value (SD)",[2]; avexitide 30 mg twice daily SC,1.21 (1.65)
same,"Rate of Level 1 hypoglycemia, mean value (SD)",[2]; avexitide 30 mg twice daily SC,2.81 (2.13)
same,Reduction of rate of SMBG <54 mg/dL (Level 2 hypoglycemia) compared with placebo,[2]; avexitide 60 mg once daily,60%
same,Reduction of rate of SMBG <70 mg/dL (Level 1 hypoglycemia) compared with placebo,[2]; avexitide 60 mg once daily,61%
same,Reduction of rate of severe hypoglycemia (Level 3) events,[2]; avexitide 60 mg once daily,56%
same,"Rate of Level 2 hypoglycemia, mean value (SD)",[2]; avexitide 60 mg once daily SC,0.81 (0.88)
same,"Rate of Level 1 hypoglycemia, mean value (SD)",[2]; avexitide 60 mg once daily SC,1.56 (1.27)
same,"No. events <54 mg/dL 8 AM-12 AM, mean value (SD)",[3]; avexitide 30 mg twice daily SC,2.82 (3.00)
same,"No. events <54 mg/dL 12 AM-8 AM, mean value (SD)",[3]; avexitide 30 mg twice daily SC,2.34 (3.03)
same,"% Time <54 mg/dL 8 AM-12 AM, mean value (SD)",[3]; avexitide 30 mg twice daily SC,0.99 (1.12) %
same,"% Time >250 mg/dL 24 hours, mean value (SD)",[3]; avexitide 30 mg twice daily SC,0.99 (1.34) %
same,Reduction of mean percent time with glucose <54 mg/dL,"[3]; avexitide 30 mg twice daily, blinded CGM",50%
same,"No. events <54 mg/dL 8 AM-12 AM, mean value (SD)",[3]; avexitide 60 mg once daily SC,3.46 (2.48)
same,"No. events <54 mg/dL 12 AM-8 AM, mean value (SD)",[3]; avexitide 60 mg once daily SC,3.56 (4.18)
same,"% Time <54 mg/dL 8 AM-12 AM, mean value (SD)",[3]; avexitide 60 mg once daily SC,1.49 (1.70) %
same,"% Time >250 mg/dL 24 hours, mean value (SD)",[3]; avexitide 60 mg once daily SC,0.85 (0.98) %
same,Reduction of mean percent time with glucose <54 mg/dL,"[3]; avexitide 60 mg once daily, blinded CGM",24%
same,Percent time with glucose >250 mg/dL,"[3]; blinded CGM, across treatment groups",less than 1%
same,Evidence of systemic plasma exposure,[4]; both dosing regimens,observed in all patients
same,"Mean (AUC0-t) exposure, higher for 60 mg once daily than 30 mg twice daily",[4]; [10],40%
same,"Peak (Cmax) exposure, higher for 60 mg once daily than 30 mg twice daily",[4]; [10],72%
same,"Serious adverse event (presyncope), reported as unrelated to study drug and self-limited",[5]; avexitide 60 mg once daily,1
same,"Changes in vital signs, body weight, hematology or chemistry",[5]; both dosing regimens,No clinically significant changes
same,Patient withdrawals,[5]; both dosing regimens,no patient withdrawals
same,Treatment-related serious adverse events,[5]; both dosing regimens,no treatment-related serious adverse events
same,Tolerability,"[5]; both dosing regimens, 28 days",well tolerated
